# Rows were chosen to be rich in hits. Some 27% of all compounds tested hit in one or more screens of this group.
# HIV Rev-RRE inh = HIV Rev-RRE protein-RNA interaction inhibition. P05866. Rev peptide-RRE RNA binding, FRET. inhibition, % at 8 µM. 97,000 compounds, 0.79% hits. AID 704;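 active = inhibition above the screen-wide mean plus 3 SD, cut at about 35% in these data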;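 note: 0% = median DMSO wells and 100% = median Neomycin B control wells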
#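 Test system – labelled RRE RNA duplex and labelled Rev peptide · Signal – fluorescein-to-Cy5 FRET, 480 nm excitation · Evaluation – % inhibition of FRET ratio versus controls · Benchmarks – DMSO low control, neomycin B high control · Incubation – 5 min RNA-compound premix plus 15 min binding step, 25 °C · Medium – HEPES pH 7.5 salt buffer with EDTA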
# CYP2C19 inhib = human CYP2C19 inhibition. P33261. CYP2C19 Supersomes, luciferin-H EGE luminescence, 30 min. inhibition, % at 5 µM. 96,000 compounds, 21% hits. AID 778;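 active = CYP2C19 inhibition above a set limit at 5 µM in the primary screen, cut at about 50% in these data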;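 note: plate controls were negative control wells for no effect and 2.5 mM tranylcypromine positive control for full effect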
# CYP2C19 act = increases human CYP2C19 enzyme activity; P33261; recombinant CYP2C19, luciferin-H EGE luminescence; active compounds read high; 0 = fully inhibited enzyme, 1 = untreated enzyme; activation factor at 5 µM; 96,000 tested, under 10 active;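 active = activation factor of at least 2 at 5 µM in the primary screen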;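 note: 0 = wells with 2.5 mM tranylcypromine and 1 = vehicle-only wells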
# CYP2C9 act = increases human cytochrome P450 2C9 activity. recombinant CYP2C9, luciferin-H conversion, luminescence; active compounds read high; factor 1 = untreated enzyme, 0 = blocked. activation factor at 5 µM. 96,000 compounds, 1.4% hits. AID 1024;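 active = activation factor of 2 or more for CYP2C9 at a 5 µM dose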;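 note: 0 = sulfaphenazole-blocked wells and 1 = vehicle-only wells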
# CYP2C9 inhib = human CYP2C9 inhibition. inhibition, % at 5 µM. AID 777. P11712. CYP2C9 Supersomes, luciferin-H conversion, luminescence. 96,000 compounds, 20% hits;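 active = blocking of liver enzyme CYP2C9 beyond about 50% at 5 µM, limit read from the data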
# Cav32 inh = human Cav3.2 channel inhibition, primary screen; O95180; Cav3.2-expressing cells, Fluo-4 calcium fluorescence FDSS; active compounds read low; B-score at 10 µM; 100,000 compounds, 4% hits;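 active = single-dose well whose peak fluorescence ratio is a statistical outlier from its plate by either plate-standardised score or position-corrected B-score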
# * marks the source's active call; other numbers are inactive results; / = not tested or not shown.
SMILES,HIV Rev-RRE inh,CYP2C19 inhib,CYP2C19 act,CYP2C9 act,CYP2C9 inhib,Cav32 inh
C=CCNC(=O)COC(=O)c1cc(S(=O)(=O)N2CCOCC2)ccc1N1CCCCC1,0,-3,1,1,4,1.6
CCCNC(=O)c1ccc2nc(-c3ccccc3)c(-c3ccccc3)nc2c1,6,7,0.9,0.5,51*,-0.64
CCOc1ccccc1NC(=O)C(=O)NCC1CCCN1CC (configuration not stated),-2,-1,1,1,1,0.0066
N/C(=N\OC(=O)c1cccc(F)c1)c1ccccc1,1,0,1,1,-3,/
Cn1cc(C(CC(=O)O)C(=O)O)c2ccccc21 (configuration not stated),13,11,0.9,0.9,9,1.3
O=C(c1ccc(Cl)c(S(=O)(=O)Nc2ccc(F)cc2)c1)N1CCN(c2ccccn2)CC1,4,67*,0.3,0.3,70*,-1.6
CC(C)CCNC(=O)C1CC(c2ccccc2C(F)(F)F)=NO1 (configuration not stated),/,/,/,/,/,0.3
C=CCn1c2ccccc2c2nnc(SCCCn3c(=O)[nH]c4ccccc43)nc21,-20,75*,0.3,0.2,76*,-3
CCCc1cc(=O)[nH]c(/N=C(\N)Nc2ccccc2)n1,0,0,1,0.9,9,0.032
CCCn1c(SCC(=O)N2CCN(c3ccccc3)CC2)nc2ccccc2c1=O,3,97*,0,0.1,93*,-6.2*
O=C(Nc1ccccc1N1CCOCC1)C1Cc2ccccc2CN1C(=O)c1ccco1 (configuration not stated),10,51*,0.5,0.3,67*,-0.22
CN1CCN(C(=O)c2ccc(CN3CCOCC3)cc2)CC1,7,-12,1.1,1.2,-22,/
O=C(NCc1ccco1)c1nnc(Cc2ccc(Cl)cc2)o1,-2,23,0.8,1.3,-31,-0.41
C=CCNC(=O)c1onc(CSc2cccc(Cl)c2)c1C(=O)O,1,12,0.9,0.3,68*,-0.0088
COc1ccccc1CNC(=O)C1CC(c2c(Cl)cccc2Cl)=NO1 (configuration not stated),6,84*,0.2,2.2*,-115,0.82
CN(CC(=O)Nc1cccc2c1CCCC2)S(=O)(=O)c1ccc(Br)cc1,11,3,1,1,-4,-1
COc1ccc(-c2nc3ccccc3[nH]2)cc1,6,65*,0.4,0.6,35,1.9
CCC(Sc1nnnn1-c1ccccc1)C(=O)NC(C)c1ccccc1 (configuration not stated),3,74*,0.3,0.6,44,-4.9*
O=C(NC(NCC1CCCO1)C(Cl)(Cl)Cl)c1cccc2ccccc12 (configuration not stated),5,8,0.9,0.7,30,-5*
O=C(NCCc1ccncc1)Nc1ccc(Cl)cc1,-7,97*,0,0,96*,-0.044
Cc1ccc(-c2nc(CSCC(=O)NCc3cccnc3)c(C)o2)cc1,0,3,1,0.9,14,-0.07
CCS(=O)(=O)N1CCN(c2ccc([N+](=O)[O-])c(N3CCOCC3)c2)CC1,/,/,/,/,/,1.3
C=CCc1cccc(/C=N/n2cnnc2)c1O,28,66*,0.3,0.7,30,-0.63
CCC(=O)N/C=C/n1cnc2cc(C(F)(F)F)ccc21,3,80*,0.2,0.6,38,-0.59
O=C(NCCc1c[nH]c2ccccc12)c1c(Cl)nc2sccn12,6,34,0.7,0.9,8,-0.052
SMILES,HIV Rev-RRE inh,CYP2C19 inhib,CYP2C19 act,CYP2C9 act,CYP2C9 inhib,Cav32 inh
COc1ccccc1CNC(=O)COC(=O)c1n[nH]c2ccccc12,1,97*,0,2.3*,-134,-2.4
Cc1ccc2cc(CN(CCCO)S(=O)(=O)c3cccc4nsnc34)c(=O)[nH]c2c1C,4,42,0.6,0,100*,0.96
CCc1ccc2[nH]c(=O)c(CN(Cc3ccccc3)Cc3nnnn3Cc3ccco3)cc2c1,6,12,0.9,0.9,5,-1.5
Cc1ccnc(NC(=O)CCC2CCCCC2)c1,1,86*,0.1,0.9,13,-3.8
O=C(COC(=O)CCCN1C(=O)c2ccccc2C1=O)Nc1ncc(Cl)cc1Cl,15,54*,0.5,0.4,57*,-0.068
CCOc1ccc(NC(=O)CN2CCN(CC(=O)Nc3ccc(C(=O)OC)cc3)CC2)cc1,3,-1,1,0.9,7,0.013
Cc1noc(C)c1COC(=O)CCCOc1ccc(Cl)cc1Cl,18,84*,0.2,0.2,80*,-0.37
O=C(CCC1CCCC1)N[C@@H](Cc1ccc(O)cc1)C(=O)O,/,/,/,/,/,1.2
COC(=O)C1=C(C(=O)OC)[C@@H]2N(Cc3ccccc3)c3ccccc3[C@@]23C[C@@H](C(=O)OC)N(C(=O)C2CCC2)C3=N1,/,/,/,/,/,-1.4
CCCc1oc2c(c(=O)c1CC)C(=O)CC(C)(C)C2,1,41,0.6,0.8,22,0.47
CC(C)CN(C(=O)COC(=O)CCc1c[nH]c2ccccc12)C1CCS(=O)(=O)C1 (configuration not stated),4,16,0.8,2.2*,-124,0.67
CCc1ccc(NC(=O)c2cccnc2)cc1,4,-8,1.1,1.1,-5,/
O=C(NCCN1C(=O)C2C3C=CC(C3)C2C1=O)Nc1ccc(Br)cc1 (configuration not stated),5,94*,0.1,0.4,55*,0.017
COc1ccc(N2CCN(CCCNC(=O)CN3CCN(Cc4ccccc4C)C3=O)CC2)cc1,3,7,0.9,0.6,36,1.7
O=C(/C=C/c1cccc2ccccc12)NCCC1=CCCCC1,4,18,0.8,2.7*,-169,/
O=C(Oc1ccc(-n2cnnn2)cc1)c1ccco1,7,9,0.9,1,4,0.7
O=C(c1cc2cc(Br)cc(Br)c2oc1=O)N1CCCc2ccccc21,7,-20,1.2,1,4,-0.28
CC(C)OC(=O)c1ccc(NC(=O)c2ccco2)cc1,-3,57*,0.4,0.5,45,1
Cc1ccc(-c2nc(CCN3C(=O)c4ccccc4C3=O)cs2)cc1,10,52*,0.5,0.7,30,-0.81
COc1ccc(S(=O)(=O)NCCc2c(C)nn(C)c2Oc2ccccc2)cc1,6,87*,0.1,0.5,48,-1.6
Cc1ccc(Cn2nnc3c(=O)[nH]c(C4CCCN(C(=O)Nc5ccc(F)cc5)C4)nc32)cc1 (configuration not stated),6,-7,1.1,1,-1,0.059
COc1cc(C2C(C(=O)OC(C)C)=C(C)Nc3[nH]c(=O)[nH]c(=O)c32)ccc1O (configuration not stated),7,82*,0.2,0.5,50,0.74
COc1ccccc1-c1cc(C(=O)NCc2ccc(F)cc2)no1,10,21,0.8,3*,-200,-0.89
O=C(CC1NC2CCCCC2NC1=O)Nc1cccc(C(F)(F)F)c1 (configuration not stated),10,-16,1.2,1.2,-19,0.47
